Here are results for 6 compounds from ChEMBL document CHEMBL1143775, “Convenient one pot synthesis of some novel derivatives of thiazolo[2,3-b]dihydropyrimidinone possessing 4-methylthiophenyl moiety and evaluation of their antibacterial and antifungal activities” (2007).

As a reminder, the MIC is the lowest concentration found to suppress growth. The low end stands for a more susceptible organism, the high end for a less susceptible organism.

Converted amounts (≈) assume the structure as drawn.

Assay type in all cases: functional
Assay [1] concerns Candida albicans. As to the kind of experiment: Antifungal activity against Candida albicans NCIM 3100 at 10 ug/ml. To be noted: read-out: IZ. An outline of the steps: (§1)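 Serial dilution method on Sabouraud agar (peptone, D-glucose, agar; pH 5.7) seeded with a saline spore suspension made from a loopful of each strain. Plates were dried for 1 h at incubator temperature. Test solutions in DMSO went into punched wells, with a DMSO control. Incubation was at 37 °C for 3–4 days. Zone of inhibition and MIC were read against ciclopiroxolamine as standard.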

For assay [2], the system named is Aspergillus flavus. As to the kind of experiment: Antifungal activity against Aspergillus flavus NCIM 524 by dilution method. Summed up:
as §1

Assay [3] concerns Aspergillus flavus. As to the kind of experiment: Antifungal activity against Aspergillus flavus NCIM 524 at 10 ug/ml. The conditions noted are these: read-out: IZ. Summed up: as §1
Assay [4] deals with Escherichia coli. The assay is described as follows: Antibacterial activity against Escherichia coli ATCC 25922. An outline of the steps: (§2)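 Compound-loaded discs were placed on nutrient agar inoculated separately with fresh bacterial strains. Plates were incubated at 37 °C for 24 h with separate solvent and growth controls. Zone of inhibition and MIC were measured. Ciprofloxacin was the reference drug.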

For assay [5], the system named is Klebsiella pneumoniae. As to the kind of experiment: Antibacterial activity against Klebsiella pneumoniae. Summed up:
as §2

Assay [6] relates to Pseudomonas aeruginosa. The assay is described as follows: Antibacterial activity against Pseudomonas aeruginosa ATCC 27853. Summed up: as §2
Assay [7] relates to Klebsiella pneumoniae. As to the kind of experiment: Antibacterial activity against Klebsiella pneumoniae at 10 ug/ml. To be noted: read-out: IZ. An outline of the steps:
as §2

The subject of assay [8] is Aspergillus fumigatus. The assay is described as follows: Antifungal activity against Aspergillus fumigatus NCIM 902 at 10 ug/ml. The conditions noted are these: read-out: IZ. An outline of the steps: as §1
For assay [9], the system named is Staphylococcus aureus. The assay is described as follows: Antibacterial activity against Staphylococcus aureus ATCC 25923. Summed up:
as §2

Assay [10] concerns Talaromyces marneffei. The assay is described as follows: Antifungal activity against Penicillium marneffei at 10 ug/ml. The conditions noted are these: read-out: IZ. An outline of the steps: as §1
Assay [11] relates to Staphylococcus aureus. The assay is described as follows: Antibacterial activity against Staphylococcus aureus ATCC 25923 at 10 ug/ml by disk diffusion method. To be noted: read-out: IZ. Summed up:
as §2
For orientation: In agar diffusion tests the substance spreads into inoculated agar from a disc or well.

Assay [12] concerns Escherichia coli. As to the kind of experiment: Antibacterial activity against Escherichia coli ATCC 25922 at 10 ug/ml. To be noted: read-out: IZ. Summed up: as §2
Assay [13] deals with Pseudomonas aeruginosa. As to the kind of experiment: Antibacterial activity against Pseudomonas aeruginosa ATCC 27853 at 10 ug/ml. To be noted: read-out: IZ. An outline of the steps:
as §2

Assay [14] relates to Talaromyces marneffei. The assay is described as follows: Antifungal activity against Penicillium marneffei by dilution method. An outline of the steps: as §1
In assay [15] the test system is Aspergillus fumigatus. As to the kind of experiment: Antifungal activity against Aspergillus fumigatus NCIM 902 by dilution method. An outline of the steps: as §1
Assay [16] deals with Candida albicans. The assay is described as follows: Antifungal activity against Candida albicans NCIM 3100 by dilution method. An outline of the steps:
as §1

In the case of `CCOC(=O)C1=C(C)N=c2s/c(=C\c3ccc(-c4ccc([N+](=O)[O-])cc4)o3)c(=O)n2C1c1ccc(SC)cc1` (stereo unspecified), the zone of inhibition at 10 µg/mL was determined as 12 mm in assay [1]; 12 mm in [3]; 11 mm in assay [7]; 17 mm in assay [8]; 11 mm in [10]; 10 mm in [11]. Besides, the zone of inhibition at 10 µg/mL in assay [12] turned out to be 12 mm; in [13] it was 13 mm. The MIC in assay [2] came out at 25 mg/L (≈ 44.5 µM); in assay [4], 25 mg/L (≈ 44.5 µM); in assay [5] it was 12.5 mg/L (≈ 22.3 µM); in assay [6], 12.5 mg/L (≈ 22.3 µM); in assay [9] it was 25 mg/L (≈ 44.5 µM); in assay [14], 12.5 mg/L (≈ 22.3 µM). For the same compound, the MIC in [15] and in assay [16] was 12.5 mg/L (≈ 22.3 µM) each time.
Consider `CCOC(=O)C1=C(C)N=c2s/c(=C\c3ccc(F)c(Oc4ccccc4)c3)c(=O)n2C1c1ccc(SC)cc1` (stereo unspecified), for which the zone of inhibition at 10 µg/mL in assay [1] was 20 mm; in assay [3], 18 mm; in [7], 12 mm; in [8], 12 mm; in [10], 19 mm; in [11], 19 mm. The values for the zone of inhibition at 10 µg/mL in assay [12] and in [13] were 10 mm and 12 mm, respectively. The MIC in assay [2] is 12.5 mg/L (≈ 22.3 µM); in assay [4], 25 mg/L (≈ 44.6 µM); in assay [5], 12.5 mg/L (≈ 22.3 µM); in [6], 12.5 mg/L (≈ 22.3 µM); in [9], 12.5 mg/L (≈ 22.3 µM); in assay [14], 6 mg/L (≈ 10.7 µM). Besides, the MIC in [15] is 12.5 mg/L (≈ 22.3 µM); in [16], 6 mg/L (≈ 10.7 µM).
As for `CCOC(=O)C1=C(C)N=c2s/c(=C\c3ccc(Cl)cc3Cl)c(=O)n2C1c1ccc(SC)cc1` (stereo unspecified), the zone of inhibition at 10 µg/mL in [1] was determined as 12 mm; in assay [3], 10 mm; in assay [7], 10 mm; in [8], 11 mm; in [10], 10 mm; in assay [11] it was 18 mm. In addition, the values for the zone of inhibition at 10 µg/mL in [12] and in assay [13] were 11 mm and 13 mm, respectively. In addition, the MIC in assay [2] came to 25 mg/L (≈ 48.1 µM); in [4] it was 25 mg/L (≈ 48.1 µM); in [5] it was 12.5 mg/L (≈ 24.1 µM); in assay [6], 12.5 mg/L (≈ 24.1 µM); in [9], 12.5 mg/L (≈ 24.1 µM); in assay [14], 12.5 mg/L (≈ 24.1 µM). Besides, the minimal inhibitory concentration (MIC) in assay [15] and in assay [16] was 12.5 mg/L (≈ 24.1 µM) each time.
Regarding `CCOC(=O)C1=C(C)N=c2s/c(=C\c3ccc(F)cc3)c(=O)n2C1c1ccc(SC)cc1` (stereo unspecified), the zone of inhibition at 10 µg/mL in [1] worked out at 19 mm; in assay [3] it was 18 mm; in assay [7] it was 20 mm; in assay [8] it was 20 mm; in assay [10], 20 mm; in assay [11], 18 mm. Also, the zone of inhibition at 10 µg/mL in assay [12] amounted to 17 mm; in assay [13], 10 mm. Moreover, the MIC in assay [2] worked out at 12.5 mg/L (≈ 26.7 µM); in [4], 12.5 mg/L (≈ 26.7 µM); in assay [5] it was 6 mg/L (≈ 12.8 µM); in assay [6] it was 12.5 mg/L (≈ 26.7 µM); in assay [9] it was 12.5 mg/L (≈ 26.7 µM); in assay [14], 6 mg/L (≈ 12.8 µM). For the same compound, the MIC in [15] and in assay [16] was 6 mg/L (≈ 12.8 µM) each time.
`CCOC(=O)C1=C(C)N=c2s/c(=C\c3ccc(O)cc3)c(=O)n2C1c1ccc(SC)cc1` (stereo unspecified): the zone of inhibition at 10 µg/mL in [1] is 10 mm; in [3] it was 10 mm; in [7] it was 12 mm; in [8] it was 10 mm; in [10] it was 12 mm; in assay [11], 12 mm. The zone of inhibition at 10 µg/mL was determined as 12 mm in assay [12] and 15 mm in assay [13]. Further, the MIC in assay [2] turned out to be 25 mg/L (≈ 53.6 µM); in assay [4] it was 25 mg/L (≈ 53.6 µM); in assay [5], 12.5 mg/L (≈ 26.8 µM); in assay [6], 12.5 mg/L (≈ 26.8 µM); in [9] it was 25 mg/L (≈ 53.6 µM); in [14], 12.5 mg/L (≈ 26.8 µM). For the same compound, the MIC in [15] and in [16] was 12.5 mg/L (≈ 26.8 µM) each time.
`CCOC(=O)C1=C(C)N=c2s/c(=C\c3ccc(Cl)cc3)c(=O)n2C1c1ccc(SC)cc1` (stereo unspecified): the zone of inhibition at 10 µg/mL in [1] came to 11 mm; in assay [3] it was 12 mm; in assay [7] it was 10 mm; in [8] it was 11 mm; in assay [10], 10 mm; in assay [11], 10 mm. In addition, the zone of inhibition at 10 µg/mL in [12] came out at 10 mm; in assay [13], 12 mm. Further, the MIC turned out to be 25 mg/L (≈ 51.5 µM) in [2]; 25 mg/L (≈ 51.5 µM) in assay [4]; 12.5 mg/L (≈ 25.8 µM) in assay [5]; 12.5 mg/L (≈ 25.8 µM) in [6]; 25 mg/L (≈ 51.5 µM) in assay [9]; 12.5 mg/L (≈ 25.8 µM) in assay [14]. Also, the MIC in assay [15] and in assay [16] was 12.5 mg/L (≈ 25.8 µM) each time.
